IC50 data for twelve compounds are collected here from ChEMBL document CHEMBL1275311, “Synthesis and vasodilation activity of some novel bis(3-pyridinecarbonitrile) derivatives” (Eur J Med Chem, 2010).

The test relates to Thoracic aorta. The test is described as follows: Vasodilatory activity in Wistar rat thoracic aorta assessed as reduction of norepinephrine hydrochloride-induced vasoconstriction. It counts as functional, tissue-based. Put shortly: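 Isolated rat aorta preparation with contractile response recorded. Compounds were dissolved in DMSO, with vehicle-only controls run at the same DMSO concentrations. Relaxation was plotted against compound concentration (mM) to give concentration–response curves, and IC50 was calculated by the best-fit line technique.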
What is called IC50 is the midpoint of a concentration-inhibition curve. With `CCOc1nc(-c2ccc(F)cc2)cc(-c2ccccc2OCCOc2ccccc2-c2cc(-c3ccc(F)cc3)nc(OCC)c2C#N)c1C#N`, the half-inhibitory concentration (IC50) was 470 µM. Consider `CCOc1nc(-c2ccc(Cl)cc2)cc(-c2ccccc2OCCOc2ccccc2-c2cc(-c3ccc(Cl)cc3)nc(OCC)c2C#N)c1C#N`, for which the IC50 is 622 µM. Regarding `COc1nc(-c2ccc(Cl)cc2)cc(-c2ccccc2OCCOc2ccccc2-c2cc(-c3ccc(Cl)cc3)nc(OC)c2C#N)c1C#N`, the concentration for half-maximal inhibition (IC50) was determined as 665 µM. In the case of `COc1nc(-c2ccccc2)cc(-c2ccccc2OCCOc2ccccc2-c2cc(-c3ccccc3)nc(OC)c2C#N)c1C#N`, the IC50 is 1050 µM. For `COc1nc(-c2cccs2)cc(-c2ccccc2OCCOc2ccccc2-c2cc(-c3cccs3)nc(OC)c2C#N)c1C#N`, the IC50 was determined as 1270 µM. Then `COc1ccc(-c2cc(-c3ccccc3OCCOc3ccccc3-c3cc(-c4ccc(OC)cc4)nc(OC)c3C#N)c(C#N)c(OC)n2)cc1`, with 890 µM; and `COc1nc(-c2ccc(F)cc2)cc(-c2ccccc2OCCOc2ccccc2-c2cc(-c3ccc(F)cc3)nc(OC)c2C#N)c1C#N`, with 517 µM; and `CCOc1nc(-c2ccccc2)cc(-c2ccccc2OCCOc2ccccc2-c2cc(-c3ccccc3)nc(OCC)c2C#N)c1C#N`, with 862 µM. Then `CCOc1nc(-c2ccc(OC)cc2)cc(-c2ccccc2OCCOc2ccccc2-c2cc(-c3ccc(OC)cc3)nc(OCC)c2C#N)c1C#N`, with 696 µM. Consider `CCOc1nc(-c2cccs2)cc(-c2ccccc2OCCOc2ccccc2-c2cc(-c3cccs3)nc(OCC)c2C#N)c1C#N`, for which the 50% inhibitory concentration (IC50) is 865 µM. On to `COc1nc(-c2ccc(C)cc2)cc(-c2ccccc2OCCOc2ccccc2-c2cc(-c3ccc(C)cc3)nc(OC)c2C#N)c1C#N`, for which the IC50 was 795 µM. Then `CCOc1nc(-c2ccc(O)cc2)cc(-c2ccccc2OCCOc2ccccc2-c2cc(-c3ccc(O)cc3)nc(OCC)c2C#N)c1C#N`, with 970 µM.
